In ChEMBL document CHEMBL1121685, “Development of new mitomycin C and porfiromycin analogues” (J Med Chem, 1981):

Key:
[1] = test system: Mus musculus; test: Minimum effective dose that show activity against P-388 murine leukemia cells in CDF1 female mice, after intraperitoneal administration (optimal dose is 6.4 mg/kg); format: functional; conditions: P388, ip, read-out: MED
Outline: (§1)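 10⁶ P-388 ascites cells implanted ip in CDF₁ female mice. Six mice per dose, 10 saline-injected controls, and a concurrent mitomycin C reference group. %T/C = median survival time of treated/control × 100. MED is the lowest dose giving %T/C > 125. Therapeutic ratio = optimal dose/MED.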

[2] = test system: Mus musculus; test: Antitumor activity against P-388 murine leukemia cells in CDF1 female mice after intraperitoneal administration at the specified optimal dose of 6.4 mg/kg; format: functional
[3] = Therapeutic ratio is expressed as ratio of optimal dose and minimum effective dose; format: ADME; conditions: mouse; read-out: TR; outline: as §1
[4] = test system: Mus musculus; test: Minimum effective dose that show activity against P-388 murine leukemia cells in CDF1 female mice, after intraperitoneal administration (optimal dose is 3.2 mg/kg); format: functional; conditions: P388, ip, read-out: MED; outline: as §1
[5] = test system: Mus musculus; test: Antitumor activity against P-388 murine leukemia cells in CDF1 female mice after intraperitoneal administration at the specified optimal dose of 3.2 mg/kg; format: functional
[6] = test system: Mus musculus; test: Minimum effective dose that show activity against P-388 murine leukemia cells in CDF1 female mice, after intraperitoneal administration (optimal dose is 25.6 mg/kg); format: functional; conditions: P388, ip, read-out: MED; outline: as §1
[7] = test system: Mus musculus; test: Antitumor activity against P-388 murine leukemia cells in CDF1 female mice after intraperitoneal administration at the specified optimal dose of 25.6 mg/kg; format: functional
[8] = test system: Mus musculus; test: Minimum effective dose that show activity against P-388 murine leukemia cells in CDF1 female mice, after intraperitoneal administration (optimal dose is 12.8 mg/kg); format: functional; conditions: P388, ip, read-out: MED; outline: as §1
[9] = test system: Mus musculus; test: Antitumor activity against P-388 murine leukemia cells in CDF1 female mice after intraperitoneal administration at the specified optimal dose of 12.8 mg/kg; format: functional
[10] = species: Mus musculus; test: Degree of leukopenia produced by compound is assessed form Percent change in white cells on days 5; format: functional
Outline: (§2)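 BDG₁ male mice received a single ip dose on day 0. The dose series topped out at the LD₅₀ level, or at twice the optimal dose for some agents. Total white blood cell count was taken on days 3, 5 and 7 and expressed as % change from untreated controls. Significance was set at p ≤ 0.05 or p ≤ 0.01.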

[11] = species: Mus musculus; test: Half-wave potential produced by the compound at their optimal dose; format: functional; parameters: unit not given here
[12] = test system: Mus musculus; test: Effect of compound on total white blood cell count in BDG1 male mice, after intraperitoneal administration at a dose of 12.8 mg/kg on day 3; format: functional; outline: as §2
[13] = test system: Mus musculus; test: Effect of compound on total white blood cell count in BDG1 male mice, after intraperitoneal administration at a dose of 12.8 mg/kg on day 5; format: functional; outline: as §2
[14] = test system: Mus musculus; test: Effect of compound on total white blood cell count in BDG1 male mice, after intraperitoneal administration at a dose 6.4 mg/kg on day 7; format: functional; outline: as §2
[15] = test system: Mus musculus; test: Effect of compound on total white blood cell count in BDG1 male mice, after intraperitoneal administration at a dose of 25.6 mg/kg on day 3 (highest dose was twice the optimal dose); format: functional
[16] = test system: Mus musculus; test: Effect of compound on total white blood cell count in BDG1 male mice, after intraperitoneal administration at a dose of 6.4 mg/kg on day 5; format: functional
Outline: (§3)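 Single ip dose given on day 0 to BDG₁ male mice. Total white blood cell count measured on days 3, 5 and 7, expressed as % change from control. Highest dose was at the LD₅₀, or at twice the optimal dose where so footnoted. Significance reported at p ≤ 0.05 and p ≤ 0.01. D marks death of one or more mice.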

[17] = test system: Mus musculus; test: Effect of compound on total white blood cell count in BDG1 male mice, after intraperitoneal administration at a dose of 6.4 mg/kg on day 3; format: functional; outline: as §3
[18] = test system: Mus musculus; test: Effect of compound on total white blood cell count in BDG1 male mice, after intraperitoneal administration at a dose of 45 mg/kg on day 7; format: functional; outline: as §3
[19] = test system: Mus musculus; test: Effect of compound on total white blood cell count in BDG1 male mice, after intraperitoneal administration at a dose of 33.8 mg/kg on day 3; format: functional
Outline: (§4)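 Single ip dose given on day 0 to BDG1 male mice over a descending dose series. Total white blood cell count is expressed as % change from untreated control on days 3, 5 and 7. Significance is flagged at p ≤ 0.05 and p ≤ 0.01.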

[20] = test system: Mus musculus; test: Effect of compound on total white blood cell count in BDG1 male mice, after intraperitoneal administration at a dose of 33.8 mg/kg on day 5; format: functional; outline: as §4
[21] = test system: Mus musculus; test: Effect of compound on total white blood cell count in BDG1 male mice, after intraperitoneal administration at a dose of 33.8 mg/kg on day 7; format: functional; outline: as §4
[22] = test system: Mus musculus; test: Effect of compound on total white blood cell count in BDG1 male mice, after intraperitoneal administration at a dose of 45 mg/kg on day 3; format: functional; outline: as §3
[23] = test system: Mus musculus; test: Effect of compound on total white blood cell count in BDG1 male mice, after intraperitoneal administration at a dose of 45 mg/kg on day 5; format: functional; outline: as §3
[24] = test system: Mus musculus; test: Effect of compound on total white blood cell count in BDG1 male mice, after intraperitoneal administration at a dose of 25.3 mg/kg on day 3; format: functional; outline: as §4
[25] = test system: Mus musculus; test: Effect of compound on total white blood cell count in BDG1 male mice, after intraperitoneal administration at a dose of 25.3 mg/kg on day 5; format: functional; outline: as §4
[26] = test system: Mus musculus; test: Effect of compound on total white blood cell count in BDG1 male mice, after intraperitoneal administration at a dose of 25.3 mg/kg on day 7; format: functional; outline: as §4
[27] = test system: Mus musculus; test: Number of tumored survivors, 45 days after administration of compound at a dose of 12 mg/kg/day in mice; format: functional
[28] = test system: Mus musculus; test: Number of tumored survivors, 45 days after administration of compound at a dose of 24 mg/kg/day in mice; format: functional
[29] = test system: Mus musculus; test: Activity of compound dose of 1.5 mg/kg/day against Murine B-16 Melanocarcinoma in mice; format: functional
[30] = test system: Mus musculus; test: Activity of compound dose of 12 mg/kg/day against Murine B-16 Melanocarcinoma in mice; format: functional
[31] = test system: Mus musculus; test: Activity of compound dose of 24 mg/kg/day against Murine B-16 Melanocarcinoma in mice; format: functional
[32] = test system: Mus musculus; test: Activity of compound dose of 3 mg/kg/day against Murine B-16 Melanocarcinoma in mice; format: functional
[33] = test system: Mus musculus; test: Activity of compound dose of 6 mg/kg/day against Murine B-16 Melanocarcinoma in mice; format: functional
[34] = test system: Mus musculus; test: Number of cured survivors, 45 days after administration of compound at a dose of 12 mg/kg/day in mice; format: functional
[35] = test system: Mus musculus; test: Number of cured survivors, 45 days after administration of compound at a dose of 24 mg/kg/day in mice; format: functional
[36] = test system: Mus musculus; test: Effect of compound on total white blood cell count in BDG1 male mice, after intraperitoneal administration at a dose of 90.5 mg/kg on day 3; format: functional
[37] = test system: Mus musculus; test: Effect of compound on total white blood cell count in BDG1 male mice, after intraperitoneal administration at a dose of 90.5 mg/kg on day 5; format: functional
[38] = test system: Mus musculus; test: Effect of compound on total white blood cell count in BDG1 male mice, after intraperitoneal administration at a dose of 67.9 mg/kg on day 3; format: functional; outline: as §3

| SMILES | selectivity ratio [3] | minimal effective dose [6] [mg/kg] | T/C [7] [%] | minimal effective dose [8] [mg/kg] | T/C [9] [%] | other results |
| --- | --- | --- | --- | --- | --- | --- |
| COC12[C@@H]3N[C@@H]3CN1C1=C(C(=O)C(NCC(N)=O)=C(C)C1=O)[C@@H]2COC(N)=O (stereo not given in full) | 16 |  |  |  |  | minimal effective dose [1]: 0.4 mg/kg; T/C [2]: 217% |
| COC1=C(C)C(=O)C2=C(C1=O)[C@H](COC(N)=O)C1(OC)[C@H]3[C@@H](CN21)N3C (stereo not given in full) | 8 |  |  |  |  | minimal effective dose [4]: 0.4 mg/kg; T/C [5]: 180% |
| C=C(Cl)CNC1=C(C)C(=O)C2=C(C1=O)[C@H](COC(N)=O)C1(OC)[C@@H]3N[C@@H]3CN21 (stereo not given in full) | 8 | 3.2 | 178 |  |  |  |
| C#CCN(C)C1=C(C)C(=O)C2=C(C1=O)[C@H](COC(N)=O)C1(OC)[C@@H]3N[C@@H]3CN21 (stereo not given in full) | 16 |  |  | 0.8 | 210 |  |
| COC12[C@@H]3N[C@@H]3CN1C1=C(C(=O)C(NCc3cccnc3)=C(C)C1=O)[C@@H]2COC(N)=O (stereo not given in full) | 4 |  |  | 3.2 | 167 |  |
| COC12[C@@H]3N[C@@H]3CN1C1=C(C(=O)C(NCCc3ccccc3)=C(C)C1=O)[C@@H]2COC(N)=O (stereo not given in full) |  | 1.6 | 194 |  |  |  |
| C#CC(C)(C)NC1=C(C)C(=O)C2=C(C1=O)[C@H](COC(N)=O)C1(OC)[C@@H]3N[C@@H]3CN21 (stereo not given in full) | 16 | 1.6 | 178 |  |  |  |
| COC12[C@@H](COC(N)=O)c3c(O)c(N=C4C=CC(=O)C=C4)c(C)c(O)c3N1C[C@@H]1[C@H]2N1C (stereo not given in full) | 4 |  |  |  |  | minimal effective dose [1]: 1.6 mg/kg; T/C [2]: 137% |
| COC12[C@@H]3N[C@@H]3CN1C1=C(C(=O)C(NCCCO)=C(C)C1=O)[C@@H]2COC(N)=O (stereo not given in full) | 8 | 3.2 | 244 |  |  | Change [10]: -43%; E1/2 [11]: -0.42 |
| COC12[C@@H]3N[C@@H]3CN1C1=C(C(=O)C(NCc3ccc(S(N)(=O)=O)cc3)=C(C)C1=O)[C@@H]2COC(N)=O (stereo not given in full) | 4 | 6.4 | 150 |  |  |  |
| C=CCNC1=C(C)C(=O)C2=C(C1=O)[C@H](COC(N)=O)C1(OC)[C@H]3[C@@H](CN21)N3C (stereo not given in full) | 4 |  |  | 3.2 | 189 |  |
| COC(=O)CNC1=C(C)C(=O)C2=C(C1=O)[C@H](COC(N)=O)C1(OC)[C@@H]3N[C@@H]3CN21 (stereo not given in full) | 32 |  |  |  | 300 | Change [12]: -55%; Change [13]: -68%; Change [14]: -21%; Change [15]: -65%; Change [16]: -55%; Change [17]: -39% |
| COC12[C@@H]3N[C@@H]3CN1C1=C(C(=O)C(NCC3CCCO3)=C(C)C1=O)[C@@H]2COC(N)=O (stereo not given in full) | 64 | 0.4 | 289 |  |  | Change [10]: -54%; E1/2 [11]: -0.41; Change [18]: -25%; Change [19]: -58%; Change [20]: -62%; Change [21]: -13%; Change [22]: -76%; Change [23]: -72%; Change [24]: -44%; Change [25]: -54%; Change [26]: -19%; Survivors [27]: 1; Survivors [28]: 3; T/C [29]: 146%; T/C [30]: 240%; T/C [31]: 326%; T/C [32]: 173%; T/C [33]: 179%; Survivors [34]: 1; Survivors [35]: 4 |
| COC12[C@@H](COC(N)=O)C3=C(C(=O)C(C)=C(NC4CC4)C3=O)N1C[C@@H]1[C@H]2N1C (stereo not given in full) | 2 |  |  |  | 167 |  |
| COC12[C@@H](COC(N)=O)C3=C(C(=O)C(C)=C(NCc4ccco4)C3=O)N1C[C@@H]1[C@H]2N1C (stereo not given in full) | 16 | 1.6 | 261 |  |  |  |
| COC12[C@@H](COC(N)=O)C3=C(C(=O)C(C)=C(NCCCO)C3=O)N1C[C@@H]1[C@H]2N1C (stereo not given in full) | 16 | 1.6 | 239 |  |  | Change [36]: -78%; Change [37]: -72%; Change [38]: -85% |
| COC12[C@@H]3N[C@@H]3CN1C1=C(C(=O)C(NCc3ccccc3)=C(C)C1=O)[C@@H]2COC(N)=O (stereo not given in full) | 8 |  |  | 1.6 | 188 |  |
| COC12[C@@H]3N[C@@H]3CN1C1=C(C(=O)C(NCCCCl)=C(C)C1=O)[C@@H]2COC(N)=O (stereo not given in full) | 2 |  |  | 6.4 | 140 |  |
| CO[C@@]12[C@H](COC(N)=O)C3=C(C(=O)C(C)=C(N)C3=O)N1C[C@H]1[C@@H]2N1C (stereo not given in full) [PORFIROMYCIN] | 16 |  |  | 0.8 | 225 |  |
